Measured values gathered from unrelated publications.
Each line is one published result; the experiments were not run side by side.
HDAC2: Histone deacetylase 2 (HDAC2, Homo sapiens, UniProt Q92769)
PPO3: PPO3 (Agaricus bisporus, UniProt C7FF04)
PDE4A: 3',5'-cyclic-AMP phosphodiesterase 4A (PDE4A, Homo sapiens, UniProt P27815)
HTR2A: 5-hydroxytryptamine receptor 2A (HTR2A, Homo sapiens, UniProt P28223)

| Compound | target | test | IC50 [µM] |
| --- | --- | --- | --- |
| O=C(NO)c1cncc(OS(=O)(=O)Oc2ccc(C(F)(F)F)cc2)c1 | HDAC2 | enzyme activity, inhibitor, fluorescence | 5.61 |
| Nc1nc(-c2ccc(I)cc2)cc(-c2ccc(-c3cc(-c4ccc(I)cc4)nc(N)n3)cc2)n1 | PPO3 | enzyme activity, inhibitor, absorbance | 30.6 |
| CN(C)C(=O)c1cc2cnc(Nc3ccc(N4CCNCC4)cn3)nc2n1C1CCCC1 | PDE4A | enzyme activity, inhibitor, TR-FRET | 0.25 |
| c1ccc(O[C@H]2CCN(Cc3ccc(-c4ccn[nH]4)o3)C2)cc1 | HTR2A | calcium signal, antagonist | 5.2 |
| CCc1c(C)nc(-c2ccc(Cl)s2)nc1Nc1ccc(CC(=O)O)cc1 | PDE4A | enzyme activity, inhibitor, FP | ~3.7 |
| CC(C)C(N)CCN(C)C(=O)C(=O)Nc1cc2ccccc2cc1Cl (stereo not drawn) | HTR2A | calcium signal, antagonist | 15.7 |
| Nc1ccccc1NC(=O)c1ccc(CNc2ccc(NC3=C(Cl)C(=O)c4cccnc4C3=O)cc2)cc1 | HDAC2 | enzyme activity, inhibitor | 0.415 |
| O=C(NO)c1cncc(OS(=O)(=O)Oc2ccc(-n3ccnc3)cc2)c1 | HDAC2 | enzyme activity, inhibitor, fluorescence | 1.37 |
| Nc1nc(-c2ccccc2)cc(-c2ccc(-c3cc(-c4ccccc4)nc(N)n3)cc2)n1 | PPO3 | enzyme activity, inhibitor, absorbance | 86.7 |
| O=C1CC[C@H](N2Cc3cc(N4CCN(CC5CCN(c6ccc([C@@H]7c8ccc(O)cc8CC[C@@H]7c7ccccc7)cc6)CC5)CC4)ccc3C2=O)C(=O)N1 | Kappa-type opioid receptor (OPRK1, Homo sapiens, UniProt P41145) | ligand displacement, radioligand | 0.25 |
| Cc1ccc(-c2cc(-c3ccc(-c4cc(-c5ccc(C)cc5)nc(N)n4)cc3)nc(N)n2)cc1 | PPO3 | enzyme activity, inhibitor, absorbance | 37.2 |
| NCC1Cc2cc(F)ccc2N(C(=O)Cc2cc(F)ccc2Br)C1 (stereo not drawn) | HTR2A | calcium signal, antagonist | 1.16 |
